Experimental data from PMC7049346 (Haematologica, 2019).

Tests used:
PDE9A2 = PDE9A2 (Homo sapiens, UniProt O76083); experiment: PDE enzyme inhibition, radiometric assay; format: biochemical; details: IC50, recombinant human PDE9A2
Summary of the method: (§1)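 Recombinant human PDE enzymes (33 in the panel) were incubated in vitro with increasing concentrations of the test compound. Enzyme activity was measured radiometrically and IC50 values derived.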

PDE1A3 = PDE1A3 (Homo sapiens, UniProt P54750); experiment: PDE enzyme inhibition, radiometric assay; format: biochemical
Summary of the method: as §1

PDE4C2 = PDE4C2 (Homo sapiens, UniProt Q08493); experiment: PDE enzyme inhibition, radiometric assay; format: biochemical
Summary of the method: as §1

rats = experiment: Long-term toxicology study in normal rats; format: in vivo; details: data not shown
PDE1B = PDE1B (Homo sapiens, UniProt Q01064); experiment: PDE enzyme inhibition, radiometric assay; format: biochemical
Summary of the method: as §1

K562 cells = experiment: Cytotoxicity in K562 cells; format: cell-based, human; details: end of 72-h culture
Summary of the method: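 Actively growing K562 cells were cultured for 72 h with increasing concentrations of the test compound. Terminal viability was scored by automated cell counting or trypan-blue exclusion, or by an ATP-based luminescence assay. Apoptosis was checked by Annexin V flow cytometry.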

[1] = Brain and plasma exposure in mice; format: in vivo, C57Bl/6J mice
PDE4D7 = PDE4D7 (Homo sapiens, UniProt Q08499); experiment: PDE enzyme inhibition, radiometric assay; format: biochemical
Summary of the method: as §1

HbSS-Townes mice = experiment: Townes SCD model, 30 days daily oral dosing; format: in vivo; details: 30 days

Sequence of PDE1B (Q01064 whole entry): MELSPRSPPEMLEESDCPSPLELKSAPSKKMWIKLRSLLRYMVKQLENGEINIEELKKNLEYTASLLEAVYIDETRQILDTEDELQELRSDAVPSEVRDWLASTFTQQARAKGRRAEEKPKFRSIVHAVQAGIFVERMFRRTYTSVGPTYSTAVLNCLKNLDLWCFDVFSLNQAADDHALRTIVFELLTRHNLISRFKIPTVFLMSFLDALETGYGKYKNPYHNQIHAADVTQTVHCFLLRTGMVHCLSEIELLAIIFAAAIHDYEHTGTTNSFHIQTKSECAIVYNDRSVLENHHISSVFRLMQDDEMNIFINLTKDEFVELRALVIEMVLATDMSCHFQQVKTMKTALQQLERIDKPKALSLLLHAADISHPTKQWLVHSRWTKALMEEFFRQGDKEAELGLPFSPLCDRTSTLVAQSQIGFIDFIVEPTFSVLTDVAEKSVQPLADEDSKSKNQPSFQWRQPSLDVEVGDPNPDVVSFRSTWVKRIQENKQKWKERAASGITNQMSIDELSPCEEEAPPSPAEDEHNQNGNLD
Sequence of PDE9A2 (O76083 1-533 isoform O76083-2): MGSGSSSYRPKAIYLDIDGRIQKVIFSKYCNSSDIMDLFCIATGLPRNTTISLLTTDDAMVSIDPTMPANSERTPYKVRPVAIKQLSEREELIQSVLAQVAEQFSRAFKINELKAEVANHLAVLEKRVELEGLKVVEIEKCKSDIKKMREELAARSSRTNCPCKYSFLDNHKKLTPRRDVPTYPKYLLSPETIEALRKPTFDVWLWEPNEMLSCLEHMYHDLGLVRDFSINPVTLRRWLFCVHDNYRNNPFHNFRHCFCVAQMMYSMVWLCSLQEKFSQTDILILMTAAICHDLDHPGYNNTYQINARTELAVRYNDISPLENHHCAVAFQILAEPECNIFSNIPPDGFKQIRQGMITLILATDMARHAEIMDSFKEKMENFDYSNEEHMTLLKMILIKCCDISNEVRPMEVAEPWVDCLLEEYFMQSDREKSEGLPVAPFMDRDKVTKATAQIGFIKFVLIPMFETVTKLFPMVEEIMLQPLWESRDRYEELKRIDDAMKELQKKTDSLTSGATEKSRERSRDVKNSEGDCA
Sequence of PDE4D7 (Q08499 1-748 isoform Q08499-11): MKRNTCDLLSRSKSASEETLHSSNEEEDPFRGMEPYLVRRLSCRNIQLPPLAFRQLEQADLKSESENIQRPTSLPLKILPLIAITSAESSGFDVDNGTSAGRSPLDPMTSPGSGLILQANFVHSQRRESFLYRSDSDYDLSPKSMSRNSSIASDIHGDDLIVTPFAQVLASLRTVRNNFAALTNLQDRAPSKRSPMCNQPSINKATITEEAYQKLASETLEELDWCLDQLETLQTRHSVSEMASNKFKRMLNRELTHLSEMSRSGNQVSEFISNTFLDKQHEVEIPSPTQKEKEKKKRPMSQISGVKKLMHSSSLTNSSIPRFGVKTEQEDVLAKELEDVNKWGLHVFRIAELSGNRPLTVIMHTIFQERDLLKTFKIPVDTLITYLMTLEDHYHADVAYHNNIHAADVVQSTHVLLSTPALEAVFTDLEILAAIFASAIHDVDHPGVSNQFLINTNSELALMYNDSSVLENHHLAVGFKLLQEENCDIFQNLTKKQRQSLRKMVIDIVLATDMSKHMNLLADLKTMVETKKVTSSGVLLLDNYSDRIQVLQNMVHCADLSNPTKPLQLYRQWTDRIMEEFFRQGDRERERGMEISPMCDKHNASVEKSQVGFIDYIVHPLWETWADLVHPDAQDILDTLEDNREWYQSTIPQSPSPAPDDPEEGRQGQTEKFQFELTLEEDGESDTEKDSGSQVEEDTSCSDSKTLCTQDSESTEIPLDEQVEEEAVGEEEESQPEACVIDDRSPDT
Sequence of PDE4C2 (Q08493 107-712): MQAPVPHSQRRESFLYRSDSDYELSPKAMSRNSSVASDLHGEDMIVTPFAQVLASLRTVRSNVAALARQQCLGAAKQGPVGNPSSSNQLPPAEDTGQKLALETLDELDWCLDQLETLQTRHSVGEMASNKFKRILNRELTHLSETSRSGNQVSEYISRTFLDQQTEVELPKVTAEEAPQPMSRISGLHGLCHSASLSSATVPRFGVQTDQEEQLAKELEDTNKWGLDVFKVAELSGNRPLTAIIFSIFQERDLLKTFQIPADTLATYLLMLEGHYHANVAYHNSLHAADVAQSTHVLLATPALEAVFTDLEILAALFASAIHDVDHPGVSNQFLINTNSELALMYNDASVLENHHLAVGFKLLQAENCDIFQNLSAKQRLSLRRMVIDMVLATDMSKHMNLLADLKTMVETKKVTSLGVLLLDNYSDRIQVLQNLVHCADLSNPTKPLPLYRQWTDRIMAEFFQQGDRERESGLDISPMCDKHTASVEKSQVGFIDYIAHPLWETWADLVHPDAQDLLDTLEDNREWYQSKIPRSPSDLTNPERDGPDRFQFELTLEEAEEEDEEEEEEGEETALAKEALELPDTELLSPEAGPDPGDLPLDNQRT
Sequence of PDE1A3 (P54750 whole entry): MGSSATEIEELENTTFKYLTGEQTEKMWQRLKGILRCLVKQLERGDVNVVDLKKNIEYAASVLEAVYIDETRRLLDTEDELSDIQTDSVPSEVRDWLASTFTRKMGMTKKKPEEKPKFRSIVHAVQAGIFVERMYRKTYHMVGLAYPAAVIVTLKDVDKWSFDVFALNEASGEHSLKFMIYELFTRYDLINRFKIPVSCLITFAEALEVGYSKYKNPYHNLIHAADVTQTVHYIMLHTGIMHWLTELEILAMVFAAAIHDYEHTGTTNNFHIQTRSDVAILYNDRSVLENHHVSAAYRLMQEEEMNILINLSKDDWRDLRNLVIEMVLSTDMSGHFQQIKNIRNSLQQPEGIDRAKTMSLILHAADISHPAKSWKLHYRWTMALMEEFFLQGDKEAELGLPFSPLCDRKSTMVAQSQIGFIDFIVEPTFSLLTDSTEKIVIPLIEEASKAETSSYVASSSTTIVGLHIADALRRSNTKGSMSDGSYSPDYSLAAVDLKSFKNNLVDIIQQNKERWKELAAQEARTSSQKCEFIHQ

SMILES: C[C@@H]1CN(Cc2ncccn2)C[C@H]1c1cn2c(C3CCOCC3)ncc2c(=O)[nH]1 [IMR-687]
- IC50 (PDE9A2): 0.01 µM
- genotoxicity (Genotoxicity): not genotoxic
- IC50 (PDE1A3): 88.4 µM
- IC50 (PDE4C2): > 100 µM
- peripheral WBC counts (rats; normal rats, up to 6 months, super-physiological doses): did not result in any reduction in peripheral WBC counts
- myelotoxicity, histological examination of bone marrow smears (rats; rats): did not demonstrate any myelotoxicity
- IC50 (PDE1B): 8.48 µM
- Cytotoxicity (cell counts) (K562 cells): not observed
- brain exposure levels lower than PF-04447943 ([1]; C57Bl/6J mice, 10 mg/kg/day for five days): 5 fold
- Kp at 5 days ([1]; C57Bl/6J, mouse, brain/plasma, 10 mg/kg/day): 0.07
- IC50 (PDE4D7): > 100 µM
- WBC lower than vehicle (HbSS-Townes mice; 30 mg/kg): 36%
- increase in Hb (HbSS-Townes mice; 30 mg/kg): 1.5 g/dL
- increase in hematocrit (HbSS-Townes mice; 30 mg/kg): 10%
- increase in mature RBC (HbSS-Townes mice; 30 mg/kg): 27%
- increase in plasma nitrite levels (HbSS-Townes mice; 30 mg/kg): ~2.5 fold
- reduction in reticulocyte counts (HbSS-Townes mice; 30 mg/kg): 36%
- reduction of MPO levels (HbSS-Townes mice; 30 mg/kg): 2.3 fold
- reduction of plasma bilirubin and LDH vs vehicle treated SS mice (HbSS-Townes mice; 30 mg/kg): over 2 fold
- reduction of plasma free Hb levels (HbSS-Townes mice; 30 mg/kg): over 55%
- lung MPO levels (HbSS-Townes mice; 30 mg/kg, HbSS-Townes vehicle 3.1 mU/L, P<0.0001): 1.3 mU/L
- reduction of lung arginase vs vehicle (HbSS-Townes mice; 30 mg/kg, P<0.0001): 25%
- plasma bilirubin (HbSS-Townes mice; 30 mg/kg, P<0.01): 4.7 mg/dL
- LDH activity (HbSS-Townes mice; 30 mg/kg, P<0.05): 102 AU
- plasma nitrite levels (HbSS-Townes mice; 30 mg/kg, untreated SS mice 0.56 mg/mL, P<0.05): 1.39 mg/mL
- WBC count (HbSS-Townes mice; 30 mg/kg, vehicle 38.2×10^9/L, P<0.05): 2.41e+10 L⁻¹
- decrease in sickled RBC vs vehicle (HbSS-Townes mice; 30 mg/kg/day): 2 fold
- increase in the percent of HbF+ F-cells vs vehicle (HbSS-Townes mice; 30 mg/kg/day): greater than 3 fold
- percent of HbF+ F-cells (HbSS-Townes mice; 30 mg/kg/day, vehicle 8.4%): 27.3%
- percent sickled RBC (HbSS-Townes mice; 30 mg/kg/day, vehicle 56.3%): 24.4%
